The RNAGym collection of RNA variant scans (doi:10.1038/s41586-018-0170-7)

B1: tRNA (parent)
chain: GUUCCGUUGGCGUAAUGGUAACGCGUCUCCCUCCUAAGGAGAAGACUGCGGGUUCGAGUCCCGUACGGAACG

Variants of: B1
Test: yeast fitness, log relative to wild type (ln ratio); higher = fitter; tRNA-Arg(CCU), competitive growth, 37 C, 1 M NaCl
In short: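 Genotype fitness is expressed as the natural log of its generations over those of the wild type. Each pool of the tRNA-Arg(CCU) variant library, carried on a HIS3 centromeric plasmid in BY4742 lacking the chromosomal gene, came from one of two independent transformations and grew 4 generations in SC-HIS at 30 °C before ~6.5 generations (~26.5 h) in SC-HIS 1M NaCl at 37 °C. Generation numbers used OD-scaled log2 output/input frequencies from 125 bp paired-end Illumina sequencing, combined across replicates by inverse-variance weighting.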
With U2C G6U C46U C66U C71U the “yeast fitness (ln)” value was -0.112. In the case of U2C G6U A43C, the “yeast fitness (ln)” value is reported as -0.0574. With U2C G6U C46U C66U A69G A70U C71U the “yeast fitness (ln)” value was -0.282. With G1A U2C G6A A43C C46U C66U A70G the “yeast fitness (ln)” value was -0.0356. With G1A U2G G6A C27U A43C C46U A69G A70G the “yeast fitness (ln)” value was -0.382. In the case of G1A U2C G6U A43C C46U C66A A69G A70U, the “yeast fitness (ln)” value is reported as -0.0654. With G1A U2G C66U A70U the “yeast fitness (ln)” value was -0.131. With G1A U2C C27U A69G A70G C71U the “yeast fitness (ln)” value was -0.0512. For G1A U2C C27U A43C C46U A69G A70G, the “yeast fitness (ln)” value was -0.178. For U2C G6U A43C C46U C66A A69G A70G C71U, the “yeast fitness (ln)” value was -0.00753. For U2C G6U C27U A43C C66U A70U C71U, the “yeast fitness (ln)” value was -0.363. With U2C C27U C66A A70G the “yeast fitness (ln)” value was -0.105. With U2C C27U A43C C46U A69G the “yeast fitness (ln)” value was -0.0409. With C27U A69G C71U the “yeast fitness (ln)” value was -0.113. In the case of G1A G6U A70G C71U, the “yeast fitness (ln)” value is reported as -0.148. With G1A G6U C27U A43C C46U C66U A69G C71U the “yeast fitness (ln)” value was -0.423. In the case of G6A A43C C46U C66U C71U, the “yeast fitness (ln)” value is reported as -0.12. For C27U A43C A70U C71U, the “yeast fitness (ln)” value was -0.181. For U2C C66A A69G A70U, the “yeast fitness (ln)” value was -0.0958. In the case of U2G G6U C27U C46U C66U A69G A70G C71U, the “yeast fitness (ln)” value is reported as -0.356. For G6U C27U C66A A70G C71U, the “yeast fitness (ln)” value was -0.294. In the case of G1A U2G C27U C66A A70U, the “yeast fitness (ln)” value is reported as -0.165. With G1A A43C A69G C71U the “yeast fitness (ln)” value was -0.0687. In the case of U2C A43C C66A A70U C71U, the “yeast fitness (ln)” value is reported as -0.275. With G1A U2G C27U A43C A69G A70U C71U the “yeast fitness (ln)” value was -0.353. For U2C G6A A43C C66A A70U, the “yeast fitness (ln)” value was -0.0851. For U2C C27U A43C C46U C66U, the “yeast fitness (ln)” value was -0.0652. With G1A U2G G6U C27U A43C C66U A69G A70G the “yeast fitness (ln)” value was -0.337. In the case of G1A U2G G6U A43C C46U C66U A69G A70U, the “yeast fitness (ln)” value is reported as -0.299. With U2C G6U C27U C46U C66A A69G A70G the “yeast fitness (ln)” value was -0.035. For G1A U2G G6U C27U A43C C46U C66U A70G, the “yeast fitness (ln)” value was -0.564. With U2G G6U C27U C46U A69G the “yeast fitness (ln)” value was -0.255. With U2G G6A C27U C66A A70G the “yeast fitness (ln)” value was -0.15. For C27U C46U A70U, the “yeast fitness (ln)” value was -0.0227. In the case of U2C G6A C27U A43C C66U, the “yeast fitness (ln)” value is reported as -0.179. With U2G C46U C66A the “yeast fitness (ln)” value was -0.0933. With U2G C46U C66U the “yeast fitness (ln)” value was -0.0936. For U2G C27U C46U A70U C71U, the “yeast fitness (ln)” value was -0.0474. With G6U C27U A43C C46U A69G A70U C71U the “yeast fitness (ln)” value was -0.45. For G1A G6U C27U C46U C66U A69G A70G C71U, the “yeast fitness (ln)” value was -0.388. In the case of U2G G6A C27U A43C C46U C66U A70U C71U, the “yeast fitness (ln)” value is reported as -0.598. In the case of U2G A43C C66A A70G, the “yeast fitness (ln)” value is reported as -0.103. For G6U C27U A43C C46U A69G A70U, the “yeast fitness (ln)” value was -0.245. With G1A U2G C27U C46U C66A A69G A70G C71U the “yeast fitness (ln)” value was -0.247. With G1A G6U C27U A43C C46U A70U C71U the “yeast fitness (ln)” value was -0.318. For G1A U2G G6U A43C C66A A70G, the “yeast fitness (ln)” value was -0.251. In the case of G6A C27U A43C C46U C66A A69G A70G C71U, the “yeast fitness (ln)” value is reported as -0.292. In the case of U2C C27U C46U A70U, the “yeast fitness (ln)” value is reported as -0.0474. With G1A U2G C27U C46U C66U A69G A70G the “yeast fitness (ln)” value was -0.231. With U2C G6U C27U C46U A69G A70U C71U the “yeast fitness (ln)” value was -0.334. With U2C G6A A43C C46U C66U A70U C71U the “yeast fitness (ln)” value was -0.199. With U2G G6A C27U A43C C46U C66A A69G A70U the “yeast fitness (ln)” value was -0.187. In the case of G1A U2G A43C C46U C66U, the “yeast fitness (ln)” value is reported as -0.116. With G1A U2C C27U A43C C46U C66A A69G A70G C71U the “yeast fitness (ln)” value was -0.158. With U2G C46U C66A A70U the “yeast fitness (ln)” value was -0.0904. For G1A G6U C46U C66U A70U, the “yeast fitness (ln)” value was -0.153. In the case of U2G G6U C66A A70U C71U, the “yeast fitness (ln)” value is reported as -0.0189. With U2C G6U A43C C46U C66U A69G A70U the “yeast fitness (ln)” value was -0.211. For G1A G6U C46U A69G A70G, the “yeast fitness (ln)” value was -0.203. In the case of G6A A43C A69G A70U C71U, the “yeast fitness (ln)” value is reported as -0.429. For U2C C46U C66U A69G A70G, the “yeast fitness (ln)” value was -0.02. For C27U A43C C46U, the “yeast fitness (ln)” value was -0.00723. For G1A G6U A43C C46U C66U A69G A70U C71U, the “yeast fitness (ln)” value was -0.429. For U2C G6U A43C C66A A70G, the “yeast fitness (ln)” value was -0.0246. In the case of U2C G6A A43C C46U A69G A70U, the “yeast fitness (ln)” value is reported as -0.0634. With U2C G6U C71U the “yeast fitness (ln)” value was -0.0615. With U2G C27U C66A A70G C71U the “yeast fitness (ln)” value was -0.201. In the case of U2C A43C C46U A69G C71U, the “yeast fitness (ln)” value is reported as -0.0944. In the case of G6A C27U C66U A69G, the “yeast fitness (ln)” value is reported as -0.0541. For U2C C27U A43C C46U A70G C71U, the “yeast fitness (ln)” value was -0.00986. In the case of U2C G6A C46U A69G C71U, the “yeast fitness (ln)” value is reported as -0.107. For U2G G6U A43C A69G A70G, the “yeast fitness (ln)” value was -0.237. With G1A U2G G6U A43C C46U A70U the “yeast fitness (ln)” value was -0.235. In the case of G1A G6U C27U A43C C66U, the “yeast fitness (ln)” value is reported as -0.362. For G1A U2G G6A C27U A43C C66U A69G A70G, the “yeast fitness (ln)” value was -0.447. For U2G C66A C71U, the “yeast fitness (ln)” value was -0.108. With G6A A43C C46U C66U A69G A70G C71U the “yeast fitness (ln)” value was -0.24. For U2G G6A A43C C46U C66A A70U C71U, the “yeast fitness (ln)” value was -0.227. In the case of G1A G6U A43C C66A A70U, the “yeast fitness (ln)” value is reported as -0.411. In the case of G1A C27U C46U A70G, the “yeast fitness (ln)” value is reported as -0.175. For U2C G6A C27U A43C A69G A70G, the “yeast fitness (ln)” value was -0.211. For U2G A43C C46U C66U A70U C71U, the “yeast fitness (ln)” value was -0.214. With G1A U2G G6U C27U C46U C66A A69G A70G C71U the “yeast fitness (ln)” value was -0.417. With U2C G6A C66U A70G C71U the “yeast fitness (ln)” value was -0.0109.
